Assay [1] concerns Plasmodium falciparum. The assay is described as follows: Inhibitory concentration against Plasmodium falciparum. Type of assay: functional, organism-based. The essentials:
(§1)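 Chloroquine-resistant P. falciparum cultures were exposed to a range of compound concentrations for 48 h, starting at the ring stage. New ring forms were counted by FACS (flow cytometry), and parasitemia was compared with untreated controls to derive IC50.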

Assay [2] deals with Plasmodium falciparum. The assay is described as follows: Inhibitory concentration against Plasmodium falciparum in FACS. The class given is functional, organism-based. The essentials:
as §1

Assay [3] concerns the target T1, Falcipain 2 (Plasmodium falciparum, UniProt Q9N6S8).
T1 sequence (Q9N6S8 whole entry): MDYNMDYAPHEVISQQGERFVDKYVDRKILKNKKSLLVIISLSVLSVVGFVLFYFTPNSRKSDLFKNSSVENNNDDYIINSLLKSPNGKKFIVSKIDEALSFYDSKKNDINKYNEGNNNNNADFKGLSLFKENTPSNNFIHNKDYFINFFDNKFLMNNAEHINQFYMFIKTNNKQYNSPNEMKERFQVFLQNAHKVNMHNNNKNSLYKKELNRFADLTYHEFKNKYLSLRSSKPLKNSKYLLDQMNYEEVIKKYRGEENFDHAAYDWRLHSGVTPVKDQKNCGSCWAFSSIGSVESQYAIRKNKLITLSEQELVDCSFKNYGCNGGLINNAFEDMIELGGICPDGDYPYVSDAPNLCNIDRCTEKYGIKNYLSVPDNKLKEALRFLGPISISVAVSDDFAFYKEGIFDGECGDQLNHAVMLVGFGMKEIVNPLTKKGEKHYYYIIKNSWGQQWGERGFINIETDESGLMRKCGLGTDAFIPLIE
Kind of assay: Inhibitory concentration against recombinant Falcipain-2.

For assay [4], the species on record is Mus musculus. The assay is described as follows: Inhibition of hemoglobin hydrolysis in mice (Mus musculus) infected with Plasmodium berghei at 5 uM. Type of assay: functional.
The species named for assay [5] is Mus musculus. The assay is described as follows: Inhibition of hemoglobin hydrolysis in mice (Mus musculus) infected with Plasmodium berghei at 10 uM. Type of assay: functional.
Assay [6] addresses T2, Histidine-rich protein PFHRP-II (Plasmodium falciparum) (UniProt P05227).
T2 sequence (whole entry): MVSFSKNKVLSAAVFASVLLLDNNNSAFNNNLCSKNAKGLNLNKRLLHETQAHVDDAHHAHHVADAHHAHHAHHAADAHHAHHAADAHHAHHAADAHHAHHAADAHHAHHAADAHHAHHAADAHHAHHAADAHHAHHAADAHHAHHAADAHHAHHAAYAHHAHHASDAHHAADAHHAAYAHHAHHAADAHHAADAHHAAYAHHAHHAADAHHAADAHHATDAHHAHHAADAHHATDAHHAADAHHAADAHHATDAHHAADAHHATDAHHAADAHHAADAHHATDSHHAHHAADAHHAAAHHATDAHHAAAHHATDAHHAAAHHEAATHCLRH
The settings on record: Plasmodium berghei; 100 uM.

Assay [7] is filed under the species Mus musculus. Kind of assay: Inhibition of hemoglobin hydrolysis in mice (Mus musculus) infected with Plasmodium berghei at 100 uM. Type of assay: functional.
Assay [8] has as its target T1, Falcipain 2. Kind of assay: Inhibitory concentration against falcipain-2; No significant effect impaired solubility.

As usually defined, the IC50 is the concentration at which inhibition is half-maximal. Broadly, the Inhibition is how much of the control response was suppressed. One may read the inhibition as the drop in the measured response relative to a control, in per cent.

Molecules are shown by their SMILES.

As for `COc1ccc(NC(=O)Nc2ccc(C(=O)/C=C/c3ccc(C)cc3)cc2)cc1`, the half-maximal inhibitory concentration (IC50) in assay [1] is over 10 µM.
Compound `O=C(Nc1ccccc1)Nc1ccc(C(=O)/C=C/c2ccc(F)cc2F)cc1` registered an IC50 in assay [1] of over 10 µM.
As for `O=C(Nc1ccccc1)Nc1cccc(C(=O)/C=C/c2ccc3c(c2)OCO3)c1`, in assay [1], the IC50 is over 10 µM.
`COc1cc(/C=C/C(=O)c2ccc(NC(=O)Nc3ccc(Cl)cc3)cc2)cc(OC)c1OC`: the IC50 in assay [2] is 3 µM; in assay [3], 1.8 µM.
The compound `COc1ccc(/C=C/C(=O)c2cccc(NC(=O)Nc3ccccc3)c2)cc1OC` registered an IC50 in assay [1] of over 10 µM.
With `COc1cccc(/C=C/C(=O)c2cccc(NC(=O)Nc3ccccc3)c2)c1OC`, the 50% inhibitory concentration (IC50) in assay [1] was over 10 µM.
`COc1ccc(/C=C/C(=O)c2ccc(NC(=O)Nc3ccccc3)cc2)cc1` came in with an IC50 in assay [1] of over 10 µM.
For the compound `O=C(Nc1ccccc1)Nc1ccc(C(=O)/C=C/c2ccc3c(c2)OCO3)cc1`, the IC50 in assay [1] was over 10 µM.
Consider `O=C(Nc1ccc(Cl)cc1)Nc1ccc(C(=O)/C=C/c2ccc(F)cc2)cc1`, for which, in assay [1], the IC50 was over 10 µM.
Regarding `O=C(Nc1ccccc1)Nc1cccc(C(=O)/C=C/c2ccc(F)cc2)c1`, the 50% inhibitory concentration (IC50) in assay [1] is over 10 µM.
Regarding `COc1ccc(NC(=O)Nc2ccc(C(=O)/C=C/c3ccc(F)cc3)cc2)cc1`, the half-inhibitory concentration (IC50) in assay [1] is over 10 µM.
Consider `O=C(Nc1ccc(Cl)cc1)Nc1ccc(C(=O)/C=C/c2ccc(Cl)cc2Cl)cc1`, for which the figures for the IC50 in assay [2] and in assay [3] were 5 µM and 2.5 µM, respectively. The Inhibition in assay [4] stood at 60.31%.
Compound `COc1ccc(/C=C/C(=O)c2ccc(NC(=O)Nc3ccc(OC)cc3)cc2)cc1` showed an IC50 in assay [1] of over 10 µM.
Consider `CC(C)CC(=O)N[C@H](C(=O)N[C@H](C(=O)N[C@@H](CC(C)C)[C@@H](O)CC(=O)N[C@@H](C)C(=O)N[C@@H](CC(C)C)[C@@H](O)CC(=O)O)C(C)C)C(C)C` [PEPSTATIN], for which, in assay [5], the Inhibition was 91.91%.
Take `O=C(Nc1ccc(Cl)cc1)Nc1ccc(C(=O)/C=C/c2ccc(Cl)cc2)cc1`: the IC50 in assay [2] came to 10 µM; in assay [3] it was 2.6 µM.
`O=C(Nc1ccccc1)Nc1cccc(C(=O)/C=C/c2ccccc2)c1` displayed a concentration for half-maximal inhibition (IC50) in assay [1] of over 10 µM.
The same measure, in the same setting: for `O=C(Nc1ccccc1)Nc1cccc(C(=O)/C=C/c2ccc(Cl)cc2)c1` the value was over 10 µM; for `O=C(Nc1ccccc1)Nc1ccc(C(=O)/C=C/c2ccccc2)cc1`, over 10 µM; for `COc1ccc(/C=C/C(=O)c2cccc(NC(=O)Nc3ccccc3)c2)cc1`, over 10 µM.
In assay [6], `CCN(CC)CCCC(C)Nc1ccnc2cc(Cl)ccc12` (centres undefined) [CHLOROQUINE] registered an inhibition of 86.6%. This compound also returned an Inhibition in assay [7] of 5.15%.
Regarding `Cc1ccc(/C=C/C(=O)c2ccc(NC(=O)Nc3ccc(Cl)cc3)cc2)cc1`, the half-inhibitory concentration (IC50) in assay [1] is over 10 µM.
In assay [1], `COc1ccc(NC(=O)Nc2ccc(C(=O)/C=C/c3ccc(Cl)cc3Cl)cc2)cc1` registered an IC50 of over 10 µM.
`COc1ccc(NC(=O)Nc2ccc(C(=O)/C=C/c3ccc(Cl)cc3)cc2)cc1` yielded an IC50 in assay [1] of over 10 µM.
In assay [5], `CC(=O)N[C@@H](CC(C)C)C(=O)N[C@@H](CC(C)C)C(=O)N[C@H](C=O)CCCNC(=N)N` [LEUPEPTIN] came in with an Inhibition of 87.02%. For the same compound, the IC50 in assay [2] came out at 6.26 µM; in assay [3] it was 0.0058 µM.
As for `Cc1ccc(/C=C/C(=O)c2ccc(NC(=O)Nc3ccccc3)cc2)cc1`, the IC50 in assay [1] was over 10 µM.
`COc1cc(/C=C/C(=O)c2ccc(NC(=O)Nc3ccccc3)cc2)cc(OC)c1OC` yielded an IC50 in assay [1] of over 10 µM.
Compound `COc1ccc(NC(=O)Nc2ccc(C(=O)/C=C/c3cc(OC)c(OC)c(OC)c3)cc2)cc1` showed an IC50 in assay [1] of over 10 µM.
In assay [1], `O=C(Nc1ccccc1)Nc1ccc(C(=O)/C=C/c2ccc(Cl)cc2)cc1` came in with a half-maximal inhibitory concentration (IC50) of over 10 µM.
In the case of `O=C(Nc1ccccc1)Nc1cccc(C(=O)/C=C/c2ccc(Br)cc2)c1`, the IC50 result in assay [8] is “No significant effect”; in assay [2], 2.1 µM. This compound also gave an Inhibition in assay [4] of 66.58%.
For `O=C(Nc1ccc(Cl)cc1)Nc1ccc(C(=O)/C=C/c2ccc3c(c2)OCO3)cc1`, the IC50 turned out to be 10 µM in assay [2] and 2.5 µM in assay [3].
Take `COc1ccc(NC(=O)Nc2ccc(C(=O)/C=C/c3ccc4c(c3)OCO4)cc2)cc1`: the half-inhibitory concentration (IC50) in assay [1] was over 10 µM.
In assay [1], `O=C(Nc1ccccc1)Nc1ccc(C(=O)/C=C/c2ccc(Cl)cc2Cl)cc1` registered a 50% inhibitory concentration (IC50) of over 10 µM.
In turn, `O=C(Nc1ccccc1)Nc1ccc(C(=O)/C=C/c2ccc(F)cc2)cc1` displayed a half-maximal inhibitory concentration (IC50) in assay [1] of over 10 µM.
Still for that read-out and setting: the result for `COc1ccc(/C=C/C(=O)c2ccc(NC(=O)Nc3ccc(Cl)cc3)cc2)cc1` reads over 10 µM; that for `COc1ccc(/C=C/C(=O)c2ccc(NC(=O)Nc3ccccc3)cc2)c(OC)c1`, over 10 µM.
Regarding `COc1cc(/C=C/C(=O)c2cccc(NC(=O)Nc3ccccc3)c2)cc(OC)c1OC`, the figures for the IC50 result in assay [8] and in assay [2] were “No significant effect” and 1.76 µM, respectively. Also, in assay [4], the Inhibition turned out to be 51.45%.
`COc1ccc(NC(=O)Nc2ccc(C(=O)/C=C/c3ccc(F)cc3F)cc2)cc1` gave an IC50 in assay [1] of over 10 µM.
In turn, `CN(C)c1ccc(/C=C/C(=O)c2cccc(NC(=O)Nc3ccccc3)c2)cc1` returned an IC50 in assay [1] of over 10 µM.
Turning to `O=C(Nc1ccccc1)Nc1cccc(C(=O)/C=C/c2ccc(Cl)cc2Cl)c1`, the figures for the half-inhibitory concentration (IC50) entry in assay [8] and in assay [2] were “No significant effect” and 2.14 µM, respectively. For the same compound, the Inhibition in assay [4] worked out at 60.72%.
With `O=C(Nc1ccc(Cl)cc1)Nc1ccc(C(=O)/C=C/c2ccc(F)cc2F)cc1`, the half-maximal inhibitory concentration (IC50) in assay [2] turned out to be 8 µM; in assay [3], 2.6 µM. The Inhibition in assay [4] is 33.04%.
As for `O=C(Nc1ccc(Cl)cc1)Nc1ccc(C(=O)/C=C/c2ccccc2)cc1`, the 50% inhibitory concentration (IC50) in assay [2] is 9 µM; in assay [3] it was 3.8 µM.
`COc1ccc(/C=C/C(=O)c2cccc(NC(=O)Nc3ccccc3)c2)c(OC)c1` had a 50% inhibitory concentration (IC50) in assay [1] of over 10 µM.
On the same count and under the same terms, the result for `COc1ccc(/C=C/C(=O)c2ccc(NC(=O)Nc3ccc(Cl)cc3)cc2)c(OC)c1` reads over 10 µM.
For `O=C(Nc1ccccc1)Nc1ccc(C(=O)/C=C/c2ccccn2)cc1`, the half-inhibitory concentration (IC50) in assay [1] is over 10 µM.
Regarding `O=C(Nc1ccccc1)Nc1cccc(C(=O)/C=C/c2ccc(F)cc2F)c1`, in assay [1], the concentration for half-maximal inhibition (IC50) was over 10 µM.
Turning to `CC(C)C[C@H](NC(=O)[C@H]1O[C@@H]1C(=O)O)C(=O)NCCCCN=C(N)N` [E-64], the IC50 in assay [2] was 2.5 µM; in assay [3], 0.058 µM.
Take `Cc1ccc(/C=C/C(=O)c2cccc(NC(=O)Nc3ccccc3)c2)cc1`: the IC50 entry was “No significant effect” in assay [8] and 2.74 µM in assay [2]. Besides, the Inhibition in assay [4] is 74.93%.
In the case of `COc1ccc(NC(=O)Nc2ccc(C(=O)/C=C/c3ccc(OC)cc3OC)cc2)cc1`, in assay [1], the half-maximal inhibitory concentration (IC50) was over 10 µM.
Compound `COc1ccc(NC(=O)Nc2ccc(C(=O)/C=C/c3ccccc3)cc2)cc1` registered a concentration for half-maximal inhibition (IC50) in assay [1] of over 10 µM.

For the origin of these results see ChEMBL document CHEMBL1141931, “Synthesis and evaluation of new antimalarial phenylurenyl chalcone derivatives” (J Med Chem, 2005).
